Bioassay records: PubChem, several laboratories
The list is not random: actives were taken first. Their share in the collection is about 2.3%.
HIF activator – HIF pathway transcriptional activation | U2OS HRE-luciferase reporter, luminescence; normalized: DMSO 0%, desferrioxamine 100% | AID 1910 | 300,000 compounds, 0.32% hits | activation, % at 7.5 µM (by protocol);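 active = mean activation of at least 10% of the iron chelator positive control signal, with at least half of replicates also reaching 10%; inconclusive = mean and replicate majority disagree about reaching 10%; inactive = mean and most replicates under 10%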
KLF5 inh – inhibitors of KLF5 expression; DLD-1 KLF5 promoter-luciferase reporter, luminescence; inhibition, % at 5 µM; 290,000 compounds, 0.23% hits; AID 1700;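 active = inhibition above a per-plate limit of that plate's mean compound inhibition plus 3 SD, cut at about 60% in these data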;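 also: 0% = DMSO wells and 100% = LY294002 at 200 µM; higher means less KLF5 promoter-driven luciferase light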
Beta apoptosis – blocks beta cell apoptosis; 300,000 compounds, 0.8% hits; INS-1E cytokine-induced death, ATP luminescence, 48 h; percent of positive-control rescue, neutral wells zero; AID 435005; protection from apoptosis, % (test concentration not listed);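 active = Every replicate reaches about 75%, or at least half do and their mean reaches it too, limit read from the data; inconclusive = At least half of replicates reach the limit but their mean does not; inactive = Under half of replicates reach the limit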;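 also: 0% = cytokine-treated negative control wells and 100% = positive control rescue; higher means more ATP so stronger rescue from cytokine killing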
A1 inh – inhibitors of the anti-apoptotic protein A1, read as caspase activation; caspase activation, % (no concentration beside the values); AID 2462; 330,000 compounds, 0.066% hits; MEF A1-2A-BIM cells, Caspase-Glo 3/7 luminescence, 3 h; percent of clofoctol response, vehicle zero;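 active = over half of replicate activation scores above 10%, or exactly half above 10 with the replicate mean above 10; inconclusive = replicate mean below 10 yet half the replicates above 10; inactive = over half of replicates below 10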
T cruzi repl – blocks replication of Trypanosoma cruzi; T. cruzi beta-gal in NIH3T3, luminescence, 90 h; inhibition, % (test concentration not listed); 300,000 compounds, 1.4% hits;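 active = mean inhibition across valid replicates above about 55%, limit read from the data; inconclusive = mean below that limit but half or more replicates reach it; inactive = mean below it, under half of replicates reach it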;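 also: signal also drops with host cell toxicity which is not excluded here; 0% = plate median of DMSO wells and 100% = zero luminescence signal; higher percent means less beta-gal luminescence so fewer parasites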
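System – NIH/3T3 host cells with β-galactosidase reporter T. cruzi · Doses – single 50 nL compound addition per well in DMSO · Reagent – 5000 T. cruzi trypomastigotes/well · Medium – Low-serum DMEM with 2% FBS · Timing – ≥90 h infection period, 3 h prior cell attachment · Evaluation – parasite load inhibition, % · Technique – GalScreen luminescence, 60 min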
The depositor's hits bear a star; ? = inconclusive; . = no result given.

SMILES	HIF activator	KLF5 inh	Beta apoptosis	A1 inh	T cruzi repl
COC(=O)CSc1nc(N)c2c3c(sc2n1)C(c1ccccc1)SC(c1ccccc1)C3 (stereo unspecified)	0	-11	69	16*	41
O=C(/C=C/c1ccccc1)Nc1nc(-c2ccncc2)cs1	2	-64	-5	0	66*
CCc1ccc2[nH]c(=O)c(C3C(C#N)=C(N)Oc4c3ccc3cccnc43)cc2c1 (stereo unspecified)	3	-69	94*	0	59*
COc1cc(-c2noc(C)c2-c2ccc3[nH]ccc3c2)cc(OC)c1OC	0	41	17	1	25
Cc1cc(C)c2c(N)c(C(=O)Nc3ccccc3F)sc2n1	30*	-216	-6	0	8
CCc1cccc(NC(=O)CCNS(=O)(=O)c2ccc3c(c2)oc(=O)n3C)c1	-1	4	-3	1	-13
Cc1ccc(CSCC(=O)N2CCN(c3ccc(F)cc3)CC2)cc1	0	-2	0	-1	57*
CCOC(=O)c1sc2nccc(N(C)C)c2c1N=CNOCc1c(F)cccc1Cl	0	-21	.	0	70*
CC(C)(C)n1nnnc1C(c1ccc(C(F)(F)F)cc1)N(Cc1ccc(F)cc1)Cc1ccco1 (stereo unspecified)	-1	-24	107*	0	14
Cc1ccc(S(=O)(=O)N(C)c2ccc(C(=O)N(CC(C)C)C3CCS(=O)(=O)C3)cc2)cc1 (stereo unspecified)	0	.	-2	0	-6
O=C(N/N=C(\c1ccccc1)c1cccnc1)c1ccc(O)cc1	-1	-48	-1	1	-6
Cc1ccc2c(c1)COc1c3ccc(C(=O)NCC4CC4)cc3nn1-2	4	.	6	-1	3
COc1ccc(C(C(=O)NC2CCCCC2)N(Cc2cccs2)C(=O)Cc2c[nH]c3ccccc23)cc1 (stereo unspecified)	0	-10	24	0	41
OC(CNCCNc1ncccc1C(F)(F)F)Cn1ccc2ccccc21 (stereo unspecified)	2	-3	-2	-1	24
Cn1nc([N+](=O)[O-])nc1Sc1nnc(-c2ccccc2)o1	1	27	-15	0	69*
Cc1ccc(S(=O)(=O)N2CCN(c3ncnc4scc(-c5ccccc5)c34)CC2)cc1	.	.	15	-1	.
COc1cc2c(cc1OC)CN(CC(=O)Nc1ccc(F)cc1)C(C(=O)O)C2 (stereo unspecified)	0	-13	-11	0	-4
CCCc1ccc(S(=O)(=O)N/N=C(/C)c2ccc3c(c2)OCO3)cc1	1	-32	-6	1	-2
O=C1C=C(Nc2ccccc2)C(=O)c2ccccc21	1	-166	84*	-7	3
COc1ccc(Cl)cc1Nc1nc(-c2cccnc2)cs1	-1	-47	-4	-5	56*
c1nc(NCc2ccc3c(c2)OCO3)c2cc(-c3ccc4c(c3)OCCO4)ccc2n1	.	.	99*	0	.
CC1CN(S(=O)(=O)c2ccc(C(=O)OCc3ccc(C#N)cc3)cc2)CC(C)O1 (stereo unspecified)	.	.	1	2	.
Nc1n[nH]c(N)c1N=Nc1ccc2c(c1)OCO2	3	-96	-15	-2	74*
Cc1ccc(Nc2ccc([N+](=O)[O-])nc2[N+](=O)[O-])cc1	0	-4	13	0	62*
CN(C)CCOc1ccc(/C(=C(/CCCl)c2ccccc2)c2ccccc2)cc1	0	.	.	.	62*
SMILES	HIF activator	KLF5 inh	Beta apoptosis	A1 inh	T cruzi repl
CC(=O)c1cccc(NC(=O)COC(=O)Cn2cnc3ccccc32)c1	.	.	-5	1	.
COc1ccc([N+](=O)[O-])c(S(=O)(=O)c2ccc(Cl)cc2)n1	-3	11	83*	0	1
CCOC(=O)Cn1c(COc2ccccc2OC)[n+](C)c2ccccc21	0	.	1	0	5
CN(C)Cc1nc2ccccc2c(=O)n1Cc1nc(-c2cc3ccccc3o2)cs1	1	12	3	0	65*
c1ccc(Nc2nc(-c3ccncc3)cs2)cc1	3	-115	-10	-7	65*
CCOc1cccc(-c2nn(-c3ccccc3)cc2/C=C(/C#N)C(=O)NCCCn2ccnc2)c1	0	-12	12	0	28
c1ccc(N2CCN(Cc3ccnc4ccccc34)CC2)cc1	0	-21	-4	0	-5
CCOc1ccc(NC(=O)CN(C)C(=O)c2ccc(=O)[nH]c2)cc1OCC	0	-15	-3	0	-17
O=C(Nc1nc(-c2ccccc2)cs1)C1CCCCN1S(=O)(=O)c1ccc(Cl)cc1 (stereo unspecified)	0	7	17	-2	78*
COc1ccc(CCNc2nc(C)nc3c2oc2ccccc23)cc1OC	0	6	70	0	9
O=C(CCc1ccccc1)NNC(=S)NC(=O)c1ccccc1	0	1	3	-1	-24
O=Cc1s/c(=N\S(=O)(=O)c2ccccc2)n(CCCCl)c1Cl	-6	-40	.	.	81*
CC(C)c1ccc(-c2c(C#N)c(N)nc3c2CCCCC3)cc1	268*	-23	-4	0	4
COc1ccc(CN2CCN(C(=O)C3CCC(CNS(=O)(=O)c4ccccc4)CC3)CC2)c(OC)c1OC (stereo unspecified)	1	-44	10	0	58*
O=C(Nc1nc(-c2ccccc2)cs1)C1CCCN(S(=O)(=O)c2ccccc2)C1 (stereo unspecified)	0	-8	.	.	61*
O=C(O)c1ccc2cc(-c3ccccc3)[nH]c2c1	20*	.	-5	-8	-24
Cc1cccc(Nc2nc(N)nc(CCl)n2)c1	1	20	-10	2	68*
Cc1ccccc1NC(=O)c1cccc(N2C(=O)C3C4CC(C(Br)C4Br)C3C2=O)c1 (stereo unspecified)	.	3	-2	1	.
CCCOc1ccc(-c2nc(SCc3ccccc3)[nH]c(=O)c2C#N)cc1OC	-1	-37	1	-1	56*
Cc1ccc2[nH]c(CN3CCN(C)C(CCO)C3)c(C)c2c1 (stereo unspecified)	0	-43	.	1	2
O=S(=O)(c1ccc(NC(=S)NCCC(c2ccccc2)c2ccccc2)cc1)N1CCOCC1	0	-11	4	1	61*
CC(C)C[C@H]1CN=C(Nc2ccccc2)N1CCc1ccc(F)cc1	.	.	90*	1	.
COc1ccc(CCNC(=O)c2ccc3c(c2)OCCO3)cc1	3	-117	-3	-1	8
CCN1/C(=C/C(C)=C/c2sc3ccccc3[n+]2CC)Sc2ccccc21	0	-19	110*	-1	45
COc1ccccc1N(C)S(=O)(=O)c1ccc(C(=O)Nc2cc(F)ccc2C)cc1	.	.	7	-1	.
COC(=O)c1sc(NC(=O)c2ccc([N+](=O)[O-])o2)c(C#N)c1C	0	-8	24	-1	57*
CN(C)CCCN(C(=O)c1ccc(N2C(=O)CCC2=O)cc1)c1nc2c(F)cccc2s1	0	5	-5	0	57*
c1ccc2c(c1)OCC(CNCC1COc3ccccc3O1)O2 (stereo unspecified)	-2	-19	-3	1	4
